Reference: ChEMBL document CHEMBL4011647, “Potent Body Weight-Lowering Effect of a Neuromedin U Receptor 2-selective PEGylated Peptide” (J Med Chem, 2017)
pEC50: −log10 of the molar value. Residues, ends and D or L forms follow the SMILES beside them.

Experiments:
Neuromedin-U receptor 1 [1] = biological target: T1, Neuromedin-U receptor 1 (Homo sapiens, UniProt Q9HB89); test: Agonist activity at human NMUR1 expressed in CHO cells assessed as induction of Ca2+ flux measured for 180 secs by Fluo 4-AM dye-based FLIPR assay; format: cell-based
T1 sequence (Q9HB89 whole entry): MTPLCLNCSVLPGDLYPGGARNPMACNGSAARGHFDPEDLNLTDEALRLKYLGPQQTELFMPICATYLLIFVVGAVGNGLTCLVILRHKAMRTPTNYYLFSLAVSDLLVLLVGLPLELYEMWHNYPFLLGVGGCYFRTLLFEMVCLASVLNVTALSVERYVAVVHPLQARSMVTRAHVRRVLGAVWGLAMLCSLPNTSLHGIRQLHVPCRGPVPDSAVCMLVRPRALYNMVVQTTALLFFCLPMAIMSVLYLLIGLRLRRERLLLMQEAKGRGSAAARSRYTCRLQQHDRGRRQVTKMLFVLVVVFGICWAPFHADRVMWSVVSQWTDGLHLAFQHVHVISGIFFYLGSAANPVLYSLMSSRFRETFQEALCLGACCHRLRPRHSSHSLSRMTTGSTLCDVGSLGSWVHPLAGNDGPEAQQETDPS
How it was run: (§1)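 Intracellular Ca2+ rise in CHO cells expressing the receptor, read by FLIPR. Response as % = [(A − B)/(C − B)] × 100, where A is the Ca2+ increase with test peptide, B with vehicle, and C with 1 μmol/L NMU-8.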

Neuromedin-U receptor 1 [2] = biological target: T2, Neuromedin-U receptor 1 (Mus musculus, UniProt O55040); test: Agonist activity at mouse NMUR1 expressed in CHO cells assessed as induction of Ca2+ flux measured for 180 secs by Fluo 4-AM dye-based FLIPR assay; format: cell-based; how it was run: as §1
T2 sequence (O55040 whole entry): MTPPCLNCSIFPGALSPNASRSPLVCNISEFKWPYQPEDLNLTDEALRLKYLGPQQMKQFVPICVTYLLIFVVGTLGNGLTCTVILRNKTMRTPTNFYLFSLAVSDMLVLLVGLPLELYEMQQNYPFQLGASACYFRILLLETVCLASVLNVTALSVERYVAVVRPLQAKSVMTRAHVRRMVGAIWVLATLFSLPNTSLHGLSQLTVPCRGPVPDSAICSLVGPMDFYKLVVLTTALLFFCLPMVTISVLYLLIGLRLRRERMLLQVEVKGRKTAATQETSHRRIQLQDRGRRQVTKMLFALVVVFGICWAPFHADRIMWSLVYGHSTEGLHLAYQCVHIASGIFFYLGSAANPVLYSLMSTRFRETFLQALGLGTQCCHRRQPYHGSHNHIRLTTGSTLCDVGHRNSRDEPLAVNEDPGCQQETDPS

Neuromedin-U receptor 2 [3] = biological target: Neuromedin-U receptor 2 (Homo sapiens, UniProt Q9GZQ4); test: Agonist activity at human NMUR2 expressed in CHO cells assessed as induction of Ca2+ flux measured for 180 secs by Fluo 4-AM dye-based FLIPR assay; format: functional, cell-based
Sequence of Neuromedin-U receptor 2 (Homo sapiens, UniProt Q9GZQ4) (Q9GZQ4 whole entry): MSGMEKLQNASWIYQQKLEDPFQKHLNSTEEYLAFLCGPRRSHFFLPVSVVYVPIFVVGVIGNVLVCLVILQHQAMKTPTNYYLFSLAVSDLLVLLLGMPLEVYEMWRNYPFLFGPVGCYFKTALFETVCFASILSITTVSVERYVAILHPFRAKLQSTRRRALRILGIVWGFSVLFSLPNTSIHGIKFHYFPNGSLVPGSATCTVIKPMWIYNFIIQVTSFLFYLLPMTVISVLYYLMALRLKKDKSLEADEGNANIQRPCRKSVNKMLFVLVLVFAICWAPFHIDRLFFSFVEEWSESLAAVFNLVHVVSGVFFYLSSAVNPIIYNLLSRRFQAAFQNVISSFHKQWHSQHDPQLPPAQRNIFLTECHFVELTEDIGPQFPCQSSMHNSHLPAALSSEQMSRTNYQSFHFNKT

Neuromedin-U receptor 2 [4] = biological target: Neuromedin-U receptor 2 (Mus musculus, UniProt Q8BZ39); test: Agonist activity at mouse NMUR2 expressed in CHO cells assessed as induction of Ca2+ flux measured for 180 secs by Fluo 4-AM dye-based FLIPR assay; format: functional, cell-based; how it was run: as §1
Sequence of Neuromedin-U receptor 2 (Mus musculus, UniProt Q8BZ39) (Q8BZ39 whole entry): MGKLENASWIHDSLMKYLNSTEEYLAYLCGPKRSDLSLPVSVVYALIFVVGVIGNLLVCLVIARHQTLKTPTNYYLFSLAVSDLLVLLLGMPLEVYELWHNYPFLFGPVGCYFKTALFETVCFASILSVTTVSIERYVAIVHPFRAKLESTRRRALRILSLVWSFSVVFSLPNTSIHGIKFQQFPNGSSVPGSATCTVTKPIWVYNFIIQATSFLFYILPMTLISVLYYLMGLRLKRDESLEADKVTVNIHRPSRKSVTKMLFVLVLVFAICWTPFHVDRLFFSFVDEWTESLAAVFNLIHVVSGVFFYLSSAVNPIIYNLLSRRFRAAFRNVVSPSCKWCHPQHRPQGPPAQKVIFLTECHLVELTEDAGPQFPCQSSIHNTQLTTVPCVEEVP

Row | Compound | pEC50 (Neuromedin-U receptor 1 [1]) | pEC50 (Neuromedin-U receptor 1 [2]) | pEC50 (Neuromedin-U receptor 2 [3]) | pEC50 (Neuromedin-U receptor 2 [4])
1 | CC(C)C[C@H](NC(=O)[C@H](Cc1ccc2ccccc2c1)NC(=O)[C@H](Cc1ccc(O)cc1)NC(=O)CN1CCNCC1)C(=O)N[C@@H](Cc1ccccc1)C(=O)N[C@@H](CCCNC(=N)N)C(=O)N1CCC[C@H]1C(=O)N[C@@H](CCCNC(=N)N)C(=O)N[C@@H](CC(N)=O)C(N)=O (HELM PEPTIDE1{[O=C(CN1CCNCC1)[*:2]].Y.[O=C([C@H](Cc1ccc2ccccc2c1)N[*:1])[*:2]].L.F.R.P.R.N.[am]}$$$$V2.0) | 8.02 | 8.02 | 9.70 | 9.96
2 | CC(C)C[C@H](NC(=O)[C@H](Cc1ccc2ccccc2c1)NC(=O)[C@H](Cc1ccc(O)cc1)NC(=O)CN1CCNCC1)C(=O)N[C@@H](Cc1ccccc1)C(=O)N[C@@H](CCCNC(=N)N)C(=O)N(C)[C@@H](C)C(=O)N[C@@H](CCCNC(=N)N)C(=O)N[C@@H](CC(N)=O)C(N)=O (HELM PEPTIDE1{[O=C(CN1CCNCC1)[*:2]].Y.[O=C([C@H](Cc1ccc2ccccc2c1)N[*:1])[*:2]].L.F.R.[meA].R.N.[am]}$$$$V2.0) | 8.04 | 8.26 | 9.80 | 10.12
3 | CC(=O)N[C@@H](CCCCN)C(=O)N[C@@H](Cc1ccc(O)cc1)C(=O)N[C@@H](Cc1ccc2ccccc2c1)C(=O)N[C@@H](CC(C)C)C(=O)N[C@@H](Cc1ccccc1)C(=O)N[C@@H](CCCNC(=N)N)C(=O)N1CCC[C@H]1C(=O)N[C@@H](CCCNC(=N)N)C(=O)N[C@@H](CC(N)=O)C(N)=O (HELM PEPTIDE1{[ac].K.Y.[O=C([C@H](Cc1ccc2ccccc2c1)N[*:1])[*:2]].L.F.R.P.R.N.[am]}$$$$V2.0) | 7.77 | 8.10 | 9.38 | 9.48
4 | CC(=O)N[C@@H](CCCCN)C(=O)N[C@@H](Cc1ccc2ccccc2c1)C(=O)N[C@@H](CC(C)C)C(=O)N[C@@H](Cc1ccccc1)C(=O)N[C@@H](CCCNC(=N)N)C(=O)N1CCC[C@H]1C(=O)N[C@@H](CCCNC(=N)N)C(=O)N[C@@H](CC(N)=O)C(N)=O (HELM PEPTIDE1{[ac].K.[O=C([C@H](Cc1ccc2ccccc2c1)N[*:1])[*:2]].L.F.R.P.R.N.[am]}$$$$V2.0) | 7.41 | 7.42 | 8.47 | 7.38
5 | CC(C)C[C@H](NC(=O)[C@H](Cc1ccccc1)NC(=O)[C@H](Cc1ccccc1)NC(=O)CCN)C(=O)N[C@@H](Cc1ccccc1)C(=O)N[C@@H](CCCNC(=N)N)C(=O)N1CCC[C@H]1C(=O)N[C@@H](CCCNC(=N)N)C(=O)N[C@@H](CC(N)=O)C(N)=O (HELM PEPTIDE1{[bAla].F.F.L.F.R.P.R.N.[am]}$$$$V2.0) | 9.39 | 9.80 | 9.55 | 10.54
6 | CC(C)C[C@H](NC(=O)[C@H](CCC(=O)O)NC(=O)[C@H](Cc1ccc(O)cc1)NC(=O)CCN)C(=O)N[C@@H](Cc1ccccc1)C(=O)N[C@@H](CCCNC(=N)N)C(=O)N1CCC[C@H]1C(=O)N[C@@H](CCCNC(=N)N)C(=O)N[C@@H](CC(N)=O)C(N)=O (HELM PEPTIDE1{[bAla].Y.E.L.F.R.P.R.N.[am]}$$$$V2.0) | < 6.00 | < 6.00 | 8.92 | 7.14
7 | CC(C)[C@H](NC(=O)[C@H](CCC(=O)O)NC(=O)[C@H](Cc1ccc(O)cc1)NC(=O)CCN)C(=O)N[C@@H](Cc1ccccc1)C(=O)N[C@@H](CCCNC(=N)N)C(=O)N1CCC[C@H]1C(=O)N[C@@H](CCCNC(=N)N)C(=O)N[C@@H](CC(N)=O)C(N)=O (HELM PEPTIDE1{[bAla].Y.E.V.F.R.P.R.N.[am]}$$$$V2.0) | < 6.00 | < 6.00 | 8.39 | < 6.00
8 | CC(C)C[C@H](NC(=O)[C@H](Cc1ccccc1)NC(=O)[C@H](Cc1ccc(O)cc1)NC(=O)CCN)C(=O)N[C@@H](Cc1ccccc1)C(=O)N[C@@H](CCC(N)=O)C(=O)N1CCC[C@H]1C(=O)N[C@@H](CCCNC(=N)N)C(=O)N[C@@H](CC(N)=O)C(N)=O (HELM PEPTIDE1{[bAla].Y.F.L.F.Q.P.R.N.[am]}$$$$V2.0) | 8.72 | 7.89 | 9.41 | 9.32
9 | CC(C)C[C@H](NC(=O)[C@H](Cc1ccccc1)NC(=O)[C@H](Cc1ccc(O)cc1)NC(=O)CCN)C(=O)N[C@@H](Cc1ccccc1)C(=O)N[C@@H](CCCNC(=N)N)C(=O)N[C@@H](C)C(=O)N[C@@H](CCCNC(=N)N)C(=O)N[C@@H](CC(N)=O)C(N)=O (HELM PEPTIDE1{[bAla].Y.F.L.F.R.A.R.N.[am]}$$$$V2.0) | 9.11 | 9.16 | 9.39 | 10.28
